Test results as given in ChEMBL document CHEMBL1122788, “Quantitative relationships between alpha-adrenergic activity and binding affinity of alpha-adrenoceptor agonists and antagonists” (J Med Chem, 1984).
Counter-ions that a name gives are not always drawn.

Assays:
Rattus norvegicus [1] = experiment: Hypertensive activity (increase in arterial pressure to 60 mmHg)) after i.v. administration to pithed rats.
Rattus norvegicus [2] = experiment: Hypotensive activity (25% decrease in arterial pressure) after i.v. administration to anesthetized normotensive rats.
[3] = target: T1, Adrenergic receptor alpha-1 (Rattus norvegicus, UniProt P15823+P23944+P43140); experiment: Binding affinity against alpha-1 adrenergic receptor is the ability to inhibit the specific [3H]prazosin binding (0.2 nM) to rat isolated brain membranes by 50% was reported; 8.9*10e-7; assay type: tissue-based, Membrane
T1 sequence (P15823 whole entry): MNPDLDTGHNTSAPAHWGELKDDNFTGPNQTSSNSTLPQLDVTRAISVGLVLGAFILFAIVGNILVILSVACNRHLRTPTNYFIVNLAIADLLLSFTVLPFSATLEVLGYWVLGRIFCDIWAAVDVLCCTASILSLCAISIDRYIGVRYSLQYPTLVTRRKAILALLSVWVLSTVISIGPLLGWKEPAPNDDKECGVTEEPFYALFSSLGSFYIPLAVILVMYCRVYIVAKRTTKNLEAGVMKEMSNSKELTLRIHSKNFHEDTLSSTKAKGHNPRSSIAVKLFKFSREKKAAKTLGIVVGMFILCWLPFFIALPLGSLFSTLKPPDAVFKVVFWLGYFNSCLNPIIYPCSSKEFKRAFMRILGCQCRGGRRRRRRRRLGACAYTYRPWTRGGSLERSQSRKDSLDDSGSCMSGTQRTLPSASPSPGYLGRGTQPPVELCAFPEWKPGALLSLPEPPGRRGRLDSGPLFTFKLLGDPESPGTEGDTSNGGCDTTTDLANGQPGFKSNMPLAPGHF
T1 sequence (P23944 whole entry): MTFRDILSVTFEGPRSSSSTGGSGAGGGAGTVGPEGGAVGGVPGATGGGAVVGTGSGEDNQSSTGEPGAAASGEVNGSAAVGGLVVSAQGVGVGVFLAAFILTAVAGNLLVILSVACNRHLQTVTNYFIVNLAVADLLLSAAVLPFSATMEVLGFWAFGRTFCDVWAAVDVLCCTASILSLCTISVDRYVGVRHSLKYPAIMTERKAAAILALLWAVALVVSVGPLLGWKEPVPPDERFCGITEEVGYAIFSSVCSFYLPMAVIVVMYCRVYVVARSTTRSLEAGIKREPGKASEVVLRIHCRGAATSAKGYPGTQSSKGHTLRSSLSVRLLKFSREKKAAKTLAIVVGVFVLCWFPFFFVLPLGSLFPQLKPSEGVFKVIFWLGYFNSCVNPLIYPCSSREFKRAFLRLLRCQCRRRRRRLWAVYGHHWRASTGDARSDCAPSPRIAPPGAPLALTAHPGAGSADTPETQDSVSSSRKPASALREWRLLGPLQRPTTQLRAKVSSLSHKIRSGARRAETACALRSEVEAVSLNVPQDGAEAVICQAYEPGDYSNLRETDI
T1 sequence (P43140 whole entry): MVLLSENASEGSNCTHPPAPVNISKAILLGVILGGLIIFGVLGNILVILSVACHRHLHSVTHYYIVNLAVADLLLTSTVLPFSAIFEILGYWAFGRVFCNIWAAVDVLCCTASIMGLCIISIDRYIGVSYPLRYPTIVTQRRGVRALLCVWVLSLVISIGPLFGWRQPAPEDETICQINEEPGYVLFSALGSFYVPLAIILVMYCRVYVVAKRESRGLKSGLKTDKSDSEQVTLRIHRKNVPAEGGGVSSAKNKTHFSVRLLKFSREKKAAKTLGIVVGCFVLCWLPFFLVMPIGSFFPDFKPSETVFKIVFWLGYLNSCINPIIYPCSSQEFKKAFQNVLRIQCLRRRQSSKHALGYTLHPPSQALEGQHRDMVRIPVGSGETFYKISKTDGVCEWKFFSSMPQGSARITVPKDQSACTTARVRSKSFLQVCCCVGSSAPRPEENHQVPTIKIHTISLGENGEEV

[4] = Apparent partion coefficient of compound was evaluated in octanol/buffer at pH of 7.4 at 37 degree Centigrade; assay type: physicochemical; settings: pH 7.4
[5] = target: T2, Adrenergic receptor alpha-2 (Rattus norvegicus, UniProt P22086+P19328+P22909); experiment: Binding affinity against Alpha-2 adrenergic receptor is the ability to inhibit the specific [3H]-clonidine binding (0.4 nM) to rat isolated brain membranes by 50% was reported; 5.9*10e-8; assay type: tissue-based, Membrane
T2 sequence (P22086 whole entry): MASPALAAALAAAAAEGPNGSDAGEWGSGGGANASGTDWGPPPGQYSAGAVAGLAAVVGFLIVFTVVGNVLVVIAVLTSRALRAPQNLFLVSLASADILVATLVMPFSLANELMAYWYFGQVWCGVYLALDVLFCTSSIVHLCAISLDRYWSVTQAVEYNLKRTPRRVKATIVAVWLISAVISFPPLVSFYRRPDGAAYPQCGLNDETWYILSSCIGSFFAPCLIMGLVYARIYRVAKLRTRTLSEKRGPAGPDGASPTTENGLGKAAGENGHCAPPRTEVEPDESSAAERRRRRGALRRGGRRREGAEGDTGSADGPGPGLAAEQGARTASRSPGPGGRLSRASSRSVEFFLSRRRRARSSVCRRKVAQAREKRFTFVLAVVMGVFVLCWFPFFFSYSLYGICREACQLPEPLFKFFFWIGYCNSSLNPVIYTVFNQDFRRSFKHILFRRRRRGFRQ
T2 sequence (P19328 whole entry): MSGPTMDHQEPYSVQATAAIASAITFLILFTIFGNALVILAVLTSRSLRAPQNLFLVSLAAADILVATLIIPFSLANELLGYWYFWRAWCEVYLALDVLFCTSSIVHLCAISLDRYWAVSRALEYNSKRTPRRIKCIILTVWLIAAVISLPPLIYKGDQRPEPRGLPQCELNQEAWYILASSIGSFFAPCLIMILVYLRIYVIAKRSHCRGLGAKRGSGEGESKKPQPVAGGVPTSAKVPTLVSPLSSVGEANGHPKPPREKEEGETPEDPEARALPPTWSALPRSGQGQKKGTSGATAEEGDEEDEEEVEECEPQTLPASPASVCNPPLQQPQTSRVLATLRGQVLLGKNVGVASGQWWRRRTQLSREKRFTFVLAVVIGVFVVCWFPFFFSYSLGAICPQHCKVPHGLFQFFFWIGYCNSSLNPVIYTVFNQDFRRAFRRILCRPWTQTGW
T2 sequence (P22909 whole entry): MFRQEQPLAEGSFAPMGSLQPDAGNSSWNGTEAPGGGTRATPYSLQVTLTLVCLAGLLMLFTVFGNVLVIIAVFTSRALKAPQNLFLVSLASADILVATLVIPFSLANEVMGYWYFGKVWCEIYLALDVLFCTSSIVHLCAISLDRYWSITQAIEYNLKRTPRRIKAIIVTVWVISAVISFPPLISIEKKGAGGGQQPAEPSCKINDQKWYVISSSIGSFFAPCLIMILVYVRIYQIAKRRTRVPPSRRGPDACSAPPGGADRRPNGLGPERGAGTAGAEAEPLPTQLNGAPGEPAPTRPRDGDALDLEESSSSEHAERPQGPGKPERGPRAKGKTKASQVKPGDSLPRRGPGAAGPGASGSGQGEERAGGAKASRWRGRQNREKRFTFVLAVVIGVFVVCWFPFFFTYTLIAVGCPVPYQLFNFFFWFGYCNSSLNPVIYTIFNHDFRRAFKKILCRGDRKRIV

[6] = target: T2, Adrenergic receptor alpha-2; experiment: 50% inhibition of specific [3H]clonidine binding (0.4 nM) to Alpha-2 adrenergic receptors in rat isolated brain membranes; assay type: cell membranes, Membrane
Procedure, shortened: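 Whole rat brain (minus cerebellum) from male Wistar rats (200–250 g), homogenized in ice-cold 50 mM Tris-HCl pH 7.7 and washed twice at 50000g. Bound ligand was collected by rapid filtration and counted. IC50 was derived by log-probit analysis.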

[7] = target: T1, Adrenergic receptor alpha-1; experiment: Binding affinity against alpha-1 adrenergic receptor is the ability to inhibit the specific [3H]prazosin binding (0.2 nM) to rat isolated brain membranes by 50% was reported.
[8] = target: T2, Adrenergic receptor alpha-2; experiment: Binding affinity against alpha-2 adrenergic receptor is the ability to inhibit the specific [3H]clonidine binding (0.4 nM) to rat isolated brain membranes by 50% was reported.; set-up: species or system Membrane
Procedure, shortened: (§1)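 Whole rat brain (minus cerebellum) from male Wistar rats (200–250 g), homogenized in ice-cold 50 mM Tris-HCl pH 7.7 and washed twice at 50000g. […] Bound ligand was collected by rapid filtration and counted. IC50 was derived by log-probit analysis.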

[9] = target: T2, Adrenergic receptor alpha-2; experiment: Binding affinity against Alpha-2 adrenergic receptor is the ability to inhibit the specific [3H]clonidine binding (0.4 nM) to rat isolated brain membranes by 50% was reported; 2.5*10e-8; assay type: tissue-based, Membrane
[10] = target: T1, Adrenergic receptor alpha-1; experiment: Binding affinity against alpha-1 adrenergic receptor is the ability to inhibit the specific [3H]-prazosin binding (0.2 nM) to rat isolated brain membranes by 50% was reported; 5*10e-4; assay type: tissue-based, Membrane
Procedure, shortened: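 Brain membranes were prepared from male Wistar rats (200–250 g, cerebellum removed) in ice-cold 50 mmol/L Tris-HCl, pH 7.7, with two 50000g spins, and used at 1 mg/mL protein (Lowry). […] Bound label was collected by vacuum filtration and counted. IC50 came from log probit analysis.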

[11] = target: T1, Adrenergic receptor alpha-1; experiment: Binding affinity against alpha-1 adrenergic receptor is the ability to inhibit the specific [3H]-prazosin binding (0.2 nM) to rat isolated brain membranes by 50% was reported; 4.85*10e-6; assay type: tissue-based, Membrane
Procedure, shortened: (§2)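 Whole rat brain (minus cerebellum) from male Wistar rats (200–250 g), homogenized in ice-cold 50 mM Tris-HCl pH 7.7 and washed twice at 50000g. […] Bound ligand was collected by filtration and counted. IC50 was derived by log-probit analysis.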

[12] = target: T2, Adrenergic receptor alpha-2; experiment: Binding affinity against Alpha-2 adrenergic receptor is the ability to inhibit the specific [3H]clonidine binding (0.4 nM) to rat isolated brain membranes by 50% was reported; 9.1*10e-9; assay type: tissue-based, Membrane
Procedure, shortened: as §1

[13] = target: T2, Adrenergic receptor alpha-2; experiment: Binding affinity against Alpha-2 adrenergic receptor is the ability to inhibit the specific [3H]clonidine binding (0.4 nM) to rat isolated brain membranes by 50% was reported; 1.4*10e-7; assay type: tissue-based, Membrane
Procedure, shortened: as §1

[14] = target: T1, Adrenergic receptor alpha-1; experiment: Binding affinity against alpha-1 adrenergic receptor is the ability to inhibit the specific [3H]prazosin binding (0.2 nM) to rat isolated brain membranes by 50% was reported; 6.1*10e-5; assay type: tissue-based, Membrane
[15] = target: T2, Adrenergic receptor alpha-2; experiment: Binding affinity against Alpha-2 adrenergic receptor is the ability to inhibit the specific [3H]clonidine binding (0.4 nM) to rat isolated brain membranes by 50% was reported; 1.6*10e-8; set-up: species or system Membrane
Procedure, shortened: as §1

[16] = target: T1, Adrenergic receptor alpha-1; experiment: Binding affinity against alpha-1 adrenergic receptor is the ability to inhibit the specific [3H]prazosin binding (0.2 nM) to rat isolated brain membranes by 50% was reported; 5.8*10e-7; assay type: tissue-based, Membrane
Procedure, shortened: as §2

| SMILES | pC60 (Rattus norvegicus [1]) [uM kg-1] | pC25 (Rattus norvegicus [2]) [uM kg-1] | IC50 [6] [µM] | IC50 [7] [µM] | other results |
| --- | --- | --- | --- | --- | --- |
| Clc1cccc(Cl)c1NC1=NCCN1 [CLONIDINE] | 1.78 | 2.04 |  |  |  |
| c1ccc(C2CC2)c(OCC2=NCCN2)c1 [CIRAZOLINE] | 2.36 |  |  |  | IC50 [3]: 0.89 µM; logD [4]: 0.53; IC50 [5]: 0.059 µM |
| CNC[C@H](O)c1cccc(O)c1 [PHENYLEPHRINE] | 1.55 |  |  |  |  |
| CCCN(CCC)C1CCc2c(ccc(O)c2O)C1 (stereo not given) | 0.54 |  | 0.08 | 15 |  |
| COc1ccc(OC)c(C(O)C(C)N)c1 (stereo not given) [METHOXAMINE] | 0.75 |  | 3.6 | 170 |  |
| c1ccc2c(CC3=NCCN3)cccc2c1 [NAPHAZOLINE] | 1.83 | 0.95 |  |  |  |
| FC(F)(F)c1ccc(Cl)c(NC2=NCCN2)c1 | 1.21 |  |  | 0.47 | logD [4]: 1.54; IC50 [8]: 0.15 µM |
| C=CCN1CCc2nc(N)sc2CC1 [TALIPEXOLE] | 0.69 | 1.43 |  |  | IC50 [9]: 0.025 µM; IC50 [10]: 500 µM |
| Cc1csc(Cl)c1NC1=NCCN1 [TIAMENIDINE] | 1.2 | 0.69 |  |  | IC50 [11]: 4.85 µM; IC50 [12]: 0.0091 µM |
| Cc1cccc(C)c1NC1=NCCCS1 [XYLAZINE] | -0.02 | 0.62 |  |  | IC50 [13]: 0.14 µM; IC50 [14]: 61 µM |
| c1cc2c(c(NC3=NCCN3)c1)CCCC2 [TRAMAZOLINE] | 1.8 | 0.55 |  |  | IC50 [15]: 0.016 µM |
| Cc1cc(C(C)(C)C)c(O)c(C)c1CC1=NCCN1 [OXYMETAZOLINE] | 2.24 |  |  |  | logD [4]: -0.32 |
| Oc1ccc(NC2=NCCN2)cc1O | 2.44 |  |  | 5.1 | IC50 [8]: 0.014 µM |
| N=C(N)N/N=C/c1c(Cl)cccc1Cl [GUANABENZ] | 0.93 |  | 0.0017 |  |  |
| CCCN(CCC)C1CCc2c(O)cccc2C1 (stereo not given) [5-OH-DPAT] | -0.13 |  | 0.85 | 18 |  |
| CCCN(CCC)C1CCc2ccc(O)cc2C1 (stereo not given) | -0.09 |  | 1.2 | 18 |  |
| CN(C)C1CCc2c(ccc(O)c2O)C1 (stereo not given) | 1.2 |  | 0.017 | 39 |  |
| Brc1c(NC2=NCCN2)ccc2nccnc12 [BRIMONIDINE] |  | 1.55 |  |  |  |
| Cc1cc(C(C)(C)C)cc(C)c1CC1=NCCN1 [XYLOMETAZOLINE] | 1.12 | 0.26 |  |  | IC50 [16]: 0.58 µM |
| CCCN(CCC)C1CCc2cc(O)c(O)cc2C1 (stereo not given) | 0.36 |  | 0.087 | 24 |  |
| CNCC(O)c1cccc(NS(C)(=O)=O)c1 (stereo not given) [AMIDEPHRINE MESYLATE] | 1.36 |  | 1.9 | 40 |  |
